In the library only some 2.7% were active in any assay of this set; here they are far more common.
PAFAH2 inh: PAFAH2 (human) inhibition. Q99487. recombinant PAFAH2, FP-rhodamine activity probe, fluorescence polarization. inhibition, % at 3.39 µM. 340,000 tested, 0.99% active;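 active = inhibition above the mean over all tested compounds plus 3 SD, cut at about 30% in these data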;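 note: inhibitors block probe labeling of enzyme so polarization drops; 0% = enzyme with DMSO and 100% = wells lacking PAFAH2 protein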
ASAP1 inh: ASAP1 ArfGAP inhibition; ASAP1-stimulated ARF1 GTP hydrolysis, GDP FP detection; inhibition, % at 16.5 µM; 360,000 tested, 0.19% active; in the data active = inhibition above about 25%;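 note: 0% = vehicle with enzyme and substrate and 100% = no enzyme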
PAFAH1B2 FP inh: inhibitors of human PAFAH1B2; P68402; recombinant PAFAH1B2, FP-rhodamine activity probe, fluorescence polarization; inhibition, % at 3.39 µM; 340,000 tested, 1.2% active;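 active = inhibition above the mean of all tested compounds plus 3 SD, cut at about 24% in these data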;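 note: 0% = enzyme with DMSO and 100% = wells lacking PAFAH1B2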
ARFGAP1 inh: inhibitors of rat ARFGAP1; Q62848; Arfgap1-stimulated ARF1 GTP hydrolysis, GDP FP detection; inhibition, % at 16.5 µM; 360,000 tested, 0.26% active;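 active = inhibition above a per-plate limit, mean inhibition of low control wells plus 3 SD, cut at about 25% in these data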;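 note: 0% = DMSO wells with enzyme and 100% = wells lacking Arfgap1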
Target sequence (Q62848 1-136 limits assumed): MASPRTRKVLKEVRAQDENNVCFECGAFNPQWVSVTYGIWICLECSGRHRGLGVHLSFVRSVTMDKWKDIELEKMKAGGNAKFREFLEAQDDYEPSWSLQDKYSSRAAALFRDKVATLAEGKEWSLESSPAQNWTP
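Material: truncated rat Arfgap1 GAP domain; Incubation: compound-enzyme preincubation 20 min, reaction 120 min, detection 60 min, 25 °C; Read-out: percent inhibition of Arfgap1-stimulated GTP hydrolysis; Technique: FP, GDP Alexa 633 tracer displaced from anti-GDP antibody, 620/688 nm; Controls: No-Arfgap1 wells (100%) versus DMSO full-reaction wells (0%); Replication: single well per compound.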
PAFAH1B3 inh: PAFAH1B3 (human) inhibition. Q15102. recombinant PAFAH1B3, FP-rhodamine probe, fluorescence polarization. inhibition, % at 3.39 µM. 340,000 tested, 0.28% active;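 active = inhibition above the screen-wide average of all tested compounds plus 3 SD, cut at about 25% in these data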;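 note: 0% = enzyme with DMSO only and 100% = wells lacking PAFAH1B3 protein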
pPAFAH FP inh: inhibitors of human plasma PAF acetylhydrolase (pPAFAH) | recombinant pPAFAH, FP-rhodamine probe fluorescence polarization | AID 463082 | 330,000 tested, 1.5% active | inhibition, % at 3.39 µM;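 active = inhibition above the mean inhibition across the screen plus 3 SD, cut at about 25% in these data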;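 note: inhibitors block binding of the rhodamine activity-based probe so polarization drops; 0% = enzyme with DMSO and 100% = wells lacking pPAFAH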
Target sequence (Q13093 whole entry, looked up): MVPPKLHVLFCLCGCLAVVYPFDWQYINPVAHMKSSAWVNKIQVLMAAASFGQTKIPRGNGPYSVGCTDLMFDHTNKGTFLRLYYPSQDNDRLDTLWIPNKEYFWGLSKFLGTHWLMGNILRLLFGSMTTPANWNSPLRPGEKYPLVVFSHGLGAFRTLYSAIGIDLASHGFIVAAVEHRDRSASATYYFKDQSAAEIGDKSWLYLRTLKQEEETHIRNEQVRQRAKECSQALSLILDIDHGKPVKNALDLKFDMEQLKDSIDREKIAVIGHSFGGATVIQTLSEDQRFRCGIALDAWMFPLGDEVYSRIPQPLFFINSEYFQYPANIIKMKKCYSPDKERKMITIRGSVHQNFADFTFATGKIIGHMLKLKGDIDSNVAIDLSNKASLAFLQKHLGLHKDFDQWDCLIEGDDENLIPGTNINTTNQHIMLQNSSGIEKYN
PAFAH1B3 conf FP: PAFAH1B3 (human) inhibition, confirmed. shares compounds with PAFAH1B3 inh. recombinant PAFAH1B3, FP-Rh activity-based probe, fluorescence polarization. inhibition, % at 3.39 µM. 390 tested, 30% active. AID 493032;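 active = average inhibition over triplicate runs above the hit cutoff set in the earlier primary screen, cut at about 25% in these data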;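 note: 0% = enzyme with DMSO and 100% = wells lacking PAFAH1B3 protein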
An asterisk follows results filed as active; . = no result shown; ! = a repeat was not active.

SMILES | PAFAH2 inh | ASAP1 inh | PAFAH1B2 FP inh | ARFGAP1 inh | PAFAH1B3 inh | pPAFAH FP inh | PAFAH1B3 conf FP
COc1ccc(Cl)cc1-c1cc(C(=O)Nc2ccc(C)c(NS(C)(=O)=O)c2)[nH]n1 | . | 2 | . | 8 | . | . | .
COc1ccc(N2C3=C(CC4=C2CC(C)(C)CC4=O)C(=O)CC(C)(C)C3)cc1 | 0 | 2 | 3 | -11 | 0 | 6 | .
Cc1cc(F)ccc1S(=O)(=O)N1CCCOC1CNC(=O)C(=O)NC1CCCCC1 (stereo not drawn) | 1 | -8 | 8 | 10 | 11 | -1 | .
Cc1cccc(C2Nc3cccc4cccc(c34)N2)c1 | 6 | 0 | 9 | -3 | 31* | 4 | 9
Cc1cccc(Cn2nnc3c2C(=O)c2ccccc2C3=O)c1 | 7 | -2 | 10 | 6 | 30* | 1 | 9
CCCN(C(=O)COC(=O)c1nc2nc(C)cc(C)n2n1)C1CCS(=O)(=O)C1 (stereo not drawn) | -4 | -2 | -2 | -10 | 1 | -2 | .
N#CC1(NC(=O)COc2ccccc2[N+](=O)[O-])CCCCC1 | 3 | -1 | 2 | -5 | -1 | 2 | .
CCCS(=O)(=O)NC(=O)C1(C)CCN(C(=O)c2cccc(C)c2C)C1 (stereo not drawn) | . | -2 | . | 0 | . | . | .
O=[N+]([O-])c1ccc2[nH]cc(S(=O)(=O)N3CCN(c4cccc(Cl)c4)CC3)c2c1 | 2 | 3 | 1 | 10 | -1 | 9 | .
O=C(O)c1cccc(NC2=C(Cl)C(=O)c3ccccc3C2=O)c1 | 21 | 12 | 13 | -4 | 27* | . | 23
CN(c1ccc(NC(=O)Cc2cn(C)c3ccccc23)cc1)c1ccccn1 | . | 15 | . | 18 | . | . | .
O=C1C(Cl)=C(Nc2ccccc2)C(=O)c2ccccc21 | 15 | 1 | 11 | 2 | 26* | 4 | 20
Cc1cc2c(N=O)c(NO)ccc2[nH]1 | 9 | . | 21 | . | 44* | 10 | 35*
CC(=O)N1CCn2c3c(c(=O)c4cc(C)ccc42)CCC31 (stereo not drawn) | -2 | 9 | 10 | 11 | 41* | 13 | 16
COc1cccc(C2c3[nH]c4ccccc4c3C[C@H]3C(=O)N(C4CCN(Cc5ccccc5)CC4)CC(=O)N23)c1 (stereo partly drawn) | 0 | -1 | 2 | 13 | 9 | 4 | .
O=S1(=O)CCN(C2CC2)CC1 | . | -6 | . | 1 | . | . | .
Cc1ccc(SC2=C(Sc3ccc(C)cc3)C(=O)c3ccccc3C2=O)cc1 | 16 | -8 | 21 | -13 | 38* | 8 | 35*
Cc1ccc(Cl)cc1-c1cc(C(=O)NCc2cc(C(F)(F)F)cc(C(F)(F)F)c2)[nH]n1 | . | 2 | . | 2 | . | . | .
COc1ccc(CC(=O)OCC(=O)Nc2ccc3c(c2)OCCO3)cc1OC | 2 | 4 | -2 | 4 | 6 | 4 | .
CC(=O)c1ccc(NC(=O)CNC2CCCCC2)cc1 | 22 | 14 | 16 | 6 | 30* | -11 | 6
Cc1ccc(-c2[nH]c3cc(C(N)=O)ccc3c(=O)c2O)cc1 | -20 | -5 | 11 | -3 | 29* | 24 | 23
COCCn1c(=S)[nH]c2cc(C(=O)NCCc3ccccc3)ccc2c1=O | 0 | -20 | -1 | -10 | 4 | 5 | .
CC1=NN(c2nc(-c3ccc(C)cc3)cs2)C(=O)C1N=Nc1cccc(O)c1 (stereo not drawn) | 18 | 4 | 10 | -4 | 26* | 20 | 15
CNCCCC12CCC(c3ccccc31)c1ccccc12 | 2 | 11 | -1 | -6 | 50*! | -1 | 7
CCOc1ncccc1C(=O)OCC(=O)Nc1ccc(C(N)=O)cc1 | 4 | 8 | 2 | 2 | 4 | 1 | .
SMILES | PAFAH2 inh | ASAP1 inh | PAFAH1B2 FP inh | ARFGAP1 inh | PAFAH1B3 inh | pPAFAH FP inh | PAFAH1B3 conf FP
COCCNC(=O)/C(C#N)=C/c1ccc(OC(=O)c2cccs2)c(OC)c1 | 3 | -7 | 1 | 5 | 26* | . | 12
CCC(=O)Oc1ccc(C/C(=N\O)c2ccc(O)cc2O)o1 | 18 | 5 | 16 | 10 | 27* | 20 | 38*
O=C(CN1CCCc2ccccc21)N/N=C/c1c(O)ccc2ccccc12 | 22 | 9 | 13 | -5 | 31* | 12 | 14
O=C(O)c1ccccc1Nc1ccc([N+](=O)[O-])cc1C(=O)O | 1 | 2 | 1 | -4 | 43* | 1 | 11
Cc1ccc(S(=O)(=O)N2[C@@H](c3ccccc3F)C(C(=O)O)=CC[C@H]2c2cccs2)cc1 | 5 | -4 | 21 | 9 | 10 | 2 | .
CCC(C)n1c(NC(=O)c2ccccc2)c(C#N)c2nc3ccccc3nc21 (stereo not drawn) | -2 | 21 | 2 | 13 | 35* | 14 | 8
COc1ccc(C(=O)c2c(C(F)(F)F)oc3c2C(=O)c2ccccc2C3=O)cc1 | 4 | . | 10 | . | 27* | 9 | 25
CCOC(=O)c1ccccc1N1C(=O)CSC1=S | 0 | 6 | -2 | -1 | 38* | -1 | 38*
CCCC#C/C(CCC)=C1\c2ccccc2C(=O)N1c1ccccc1 | . | -4 | . | -1 | . | . | .
CCOC(=O)c1sc(N(Cc2ccccc2)C(=O)CCl)nc1C | -5 | 0 | 2 | -4 | -6 | -3 | .
C=CCc1cccc(/C=N/NC(=O)CNc2cccc3ccccc23)c1O | -30 | -3 | 9 | 2 | 26* | 16 | 17
NNC(=O)/C(=N/Nc1ccccc1)S(=O)(=O)c1ccc(Cl)cc1 | -4 | 3 | 3 | 7 | 40* | 12 | 37*
COCCCNC(=S)N1CCCN(c2nc3cc(C)c(C)cc3cc2C#N)CC1 | 2 | 6 | 10 | -9 | 26* | -1 | 4
Clc1cccc2sc(N3CCOCC3)nc12 | -18 | 3 | 20 | 18 | 30* | 2 | 7
CN(C)CCCNc1cc(O)c2ncccc2c1 | 0 | -1 | 3 | 1 | 29* | 1 | 13
Cc1c(CCC(=O)O)c(=O)oc2cc(OCc3cccc(F)c3)ccc12 | -3 | -2 | 4 | 9 | 10 | 9 | .
O=C(COC(=O)CN1C(=O)c2ccccc2C1=O)NC1CCCC1 | -4 | 2 | 6 | 6 | 1 | 1 | .
O=C1C=C(Nc2ccc(F)cc2)c2ccccc2C1=O | 8 | -1 | 7 | 4 | 34* | 10 | 24
COc1cccc2sc3ccc(NCCC4CCCN4C)cc3c(=O)c12 (stereo not drawn) | 3 | 19 | 6 | 8 | 2 | 4 | .
Oc1cccc(/C=N/N=C/c2cccc(O)c2O)c1O | -16 | -3 | -8 | 10 | -4 | 5 | .
COc1ccc2cc(C(=O)N/N=C/c3sc4ccccc4c3O)ccc2c1 | -6 | 9 | 19 | -1 | 30* | 24 | 19
CC1CCC(NC(=O)c2cccc(S(=O)(=O)N3CCOCC3)c2)CC1 (stereo not drawn) | . | -13 | . | -3 | . | . | .
CCN(CC)C(=O)c1[nH]cnc1C(=O)NCc1ccccc1 | -1 | 1 | -3 | 1 | -10 | 0 | .
